High-throughput results (PubChem BioAssay)
Shown are actives, neighbours in structure and some others; about 1.9% of the full set was active somewhere.
PLC-beta3 inh – blocks human PLC-beta3 enzyme activity; 0.18% of 370,000 active; inhibition, % at 12.2 µM; Q01970; Purified PLC-beta3, fluorogenic substrate, fluorescence; in the data active means inhibition above about 11%;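 further: 0% = median of compound wells on plate and 100% = full blocker control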
Tb MetRS inh – blocks T. brucei methionyl-tRNA synthetase activity; inhibition, % at 11.9 µM; purified T. brucei MetRS, ATP depletion, Kinase-Glo luminescence; 0.4% of 360,000 active;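 active means inhibition above a per-plate cutoff of the control wells' mean inhibition plus 3 SD, cut at about 5.5% in these data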;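 further: 0% = DMSO wells median and 100% = median of wells with control inhibitor compound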
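Test system: purified T. brucei MetRS enzyme. Also added: ATP, methionine and E. coli bulk tRNA substrates. Compound: 11.9 µM single point. Schedule: 15 min enzyme-compound preincubation, 2 h reaction, 10 min detection, 25 °C. Signal: luciferase luminescence of residual ATP, Kinase-Glo. Evaluation: percent inhibition versus plate control medians. Controls: DMSO wells, low control.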
PLC-gamma1 inh – blocks human PLC-gamma1 enzyme activity; P19174; purified PLC-gamma1, fluorogenic substrate, fluorescence; inhibition, % at 12.2 µM; 0.84% of 370,000 active; AID 720700
HGIII-sPLA2 inh – Inhibits HGIII-sPLA2 liposome hydrolysis, primary screen | Q9NZ20 | QFRET BODIPY PC-A2 liposome hydrolysis, fluorescence | inhibition, % at 12.2 µM | 0.56% of 370,000 active | AID 743126;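 active means inhibition above mean plus 3 SD of compounds lying within the high and low control bounds, cut at about 19% in these data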;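 further: 0% = median of test compound wells and 100% = no enzyme DMSO wells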
Target sequence (Q9NZ20 whole entry, looked up): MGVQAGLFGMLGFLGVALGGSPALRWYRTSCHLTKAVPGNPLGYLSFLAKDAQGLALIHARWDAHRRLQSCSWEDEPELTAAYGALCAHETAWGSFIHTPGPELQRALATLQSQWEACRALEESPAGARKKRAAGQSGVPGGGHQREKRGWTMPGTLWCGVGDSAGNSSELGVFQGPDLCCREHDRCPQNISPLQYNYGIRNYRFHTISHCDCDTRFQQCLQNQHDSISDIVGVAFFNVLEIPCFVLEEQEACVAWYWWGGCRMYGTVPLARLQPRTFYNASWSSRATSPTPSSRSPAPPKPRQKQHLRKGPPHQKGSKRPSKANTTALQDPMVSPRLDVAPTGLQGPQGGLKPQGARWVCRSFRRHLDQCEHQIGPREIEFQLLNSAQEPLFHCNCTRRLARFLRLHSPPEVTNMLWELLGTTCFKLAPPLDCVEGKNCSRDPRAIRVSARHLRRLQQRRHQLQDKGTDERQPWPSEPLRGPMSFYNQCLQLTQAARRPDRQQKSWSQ
PLCg1 ctr – inhibits human PLC-gamma1 in PLC-beta3 counter-screen. inhibition, % at 12.3 µM. shares compounds with PLC-gamma1 inh. 3.1% of 3,300 active. purified PLC-gamma1, fluorogenic substrate, fluorescence
PLCb3 confirm – human PLC-beta3 inhibition, confirmation; inhibition, % at 12.3 µM; shares compounds with PLC-gamma1 inh; purified PLC-beta3, fluorogenic substrate fluorescence; AID 743261; 1% of 3,300 active; in the data active means inhibition above about 11%
Numbers without * were called inactive; i = inactive; . = no result given; ! = not confirmed by another sample. Unless noted, no stated cut-off is given here; in the data, active means inhibition above about 9.5%; inactive means the rest.

SMILES	PLC-beta3 inh	Tb MetRS inh	PLC-gamma1 inh	HGIII-sPLA2 inh	PLCg1 ctr	PLCb3 confirm
COC(=O)c1ccc2c(c1)NC(=O)CS2	0.6	0.1	4.0	0.8	.	.
O=C(Nc1cnn(Cc2ccc(F)cc2)c1)c1cnccn1	7.8	-0.7	8.0	6.0	.	.
Cc1ccccc1NC(=S)NNC(=O)c1ccoc1C	-0.4	-1.1	4.1	10.0	.	.
COc1ccc(CCN(C)C2CCCN(C(=O)CCC(F)(F)F)C2)cc1OC (stereo not given)	-7.8	-0.2	9.6*	8.4	-1.4	-2.6
CCN(CC(=O)NC1CCS(=O)(=O)C1)C(=O)C(c1ccccc1)c1ccccc1 (stereo not given)	0.6	0.3	12.4*	10.1	-2.3	-0.2
CCOc1ccccc1N/C=C(\C#N)c1nc2ccccc2n1C	3.1	-0.1	9.6*	2.6	-4.9	-8.2
CCOc1ccc(/C=C2\CCC(C3CCCC3)C2=O)cc1 (stereo not given)	-6.3	1.6	9.9*	17.5	-8.5	-4.8
CCCCCCCCN1C(=O)[C@@H](CC(=O)NCCc2ccccc2OC)C[C@@]2(C(=O)OC)C1=C[C@H](COCc1ccccc1)O[C@@H]2C	-5.8	.	-5.2	-14.3	.	.
CCOC(=O)c1sc(NC(=S)NC(=O)C23CC4CC(CC(C4)C2)C3)cc1C	0.6	0.0	-0.9	5.5	.	.
CCO[C@H]1OC(C(=O)Nc2ccccc2)=C[C@@H](c2ccc(C(F)(F)F)cc2)[C@@H]1CCCO	7.3	-0.2	10.1*	-1.2	-2.9	4.5
C=CC[C@H](CC(=O)N(CCO)Cc1ccccc1)C(=O)N[C@@H](COC(=O)[C@@H](CC=C)CC(=O)OC(C)(C)C)Cc1c[nH]c2ccccc12	12.4*	-0.3	5.5	-64.4	-9.8	-3.0
COc1ccc(-c2nnc(SCC(=O)N/N=C/c3ccccc3C(=O)O)n2-c2ccccc2)cc1	2.7	-1.2	13.6*	-5.9	-1.1	-1.8
COc1ccc(-c2nnc(SCC(=O)NCc3cccs3)n2CC(C)C)cc1	8.8	-1.1	10.2*	5.8	-3.0	0.9
O=C(Cc1nc2ccccc2[nH]1)c1ccc(Cl)cc1	-91.2	0.6	-55.0	-3.7	.	.
CC(=O)N1CCN(C2=NC(=O)N(c3ccc(Br)cc3)C(=O)C2)CC1	-4.8	.	-3.4	0.0	.	.
N/C(=N\OC(=O)c1ccccc1Cl)c1ccncc1	-2.0	-1.1	10.4*	6.8	-1.5	-2.9
Nc1ccc(N2CCCCC2)c2nonc12	-8.8	3.5	33.8*	4.2	-7.6	-9.5
CC1=C(C(=O)OC(C)C)C(c2cccc([N+](=O)[O-])c2)n2c(cc(=O)[nH]c2=S)N1 (stereo not given)	2.7	-0.1	9.7*	8.8	-2.4	-0.2
O=C(c1cccc(S(=O)(=O)N2CCCCC2)c1)N1CCc2ccccc21	7.6	-0.6	15.3*	-0.3	-3.7	-1.9
Cc1cc(C)n(CCOc2nonc2N)n1	11.8*	0.4	11.2*	4.1	-3.0	0.2
CCCCOCCCNC(=O)C[C@H]1C[C@@]2(C(=O)OC)C(=C[C@H](COCc3ccccc3)O[C@@H]2C)N(CCC2=CCCCC2)C1=O	1.9	.	1.9	-10.8	.	.
CC(Sc1nc2ccccc2s1)C(=O)Nc1nnc(C(C)C)s1 (stereo not given)	.	0.1	.	.	.	.
Cc1ccc(OCc2nnc(SCC(=O)Nc3ccccc3-c3ccccc3)n2Cc2ccco2)cc1	-0.3	.	-1.9	-15.8	.	.
O=C(Cn1cc2c(n1)CCCCC2)NCc1ccccc1	-0.4	-0.6	0.2	-2.8	.	.
CN(C)S(=O)(=O)c1cccc(C(=O)NCC(C)(C)CNC(=O)c2cccc(S(=O)(=O)N(C)C)c2)c1	-2.2	0.1	9.9*	-6.0	7.9	1.7
SMILES	PLC-beta3 inh	Tb MetRS inh	PLC-gamma1 inh	HGIII-sPLA2 inh	PLCg1 ctr	PLCb3 confirm
O=c1c2ccccc2[nH]c(=S)n1CCCN1CCOCC1	5.0	-1.2	8.8	5.3	.	.
CCOC(=O)C(C(=O)NCc1ccc(F)cc1)c1ncc(C(F)(F)F)cc1Cl (stereo not given)	-0.2	-1.0	-1.1	-9.6	.	.
CCCCCC[C@@H](CN(CCCC)S(C)(=O)=O)c1ccccc1	-1.9	.	-1.6	11.6	.	.
COc1cc(-c2nnc(SCC3(c4ccccc4)OCCO3)o2)cc(OC)c1OC	-1.1	0.0	12.1*	-7.6	-3.6	0.3
Cn1c(=O)c2c(nc(N3CCN(c4ccccn4)CC3)n2Cc2ccc(Cl)cc2Cl)n(C)c1=O	7.4	-0.9	11.1*	10.1	4.3	1.4
COc1ccc(NC(=O)CSc2nnc(-c3ccccn3)n2Cc2ccco2)cc1OC	2.3	-1.0	-1.4	-1.2	.	.
O[C@H](COc1cccc(C(F)(F)F)c1)CN1CCC(C(O)(c2ccccc2)c2ccccc2)CC1	5.2	.	4.1	-11.7	.	.
